Reference: paper PMC2193294 (The Journal of Experimental Medicine, 2001)
Blank lines part the entries; values can stand above or below the compound they belong to.

Key:
vWF [1] = assay: vWF reductase activity: collagen binding activity / vWF antigen ratio in vitro; type: biochemical, human
Method in brief: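 Plasma from a TTP patient (plasmapheresis; centrifuged 2,000 g, 20 min, 4°C) was used at 10 μl with 90 μl Hepes-buffered saline containing 1 mM CaCl2. The buffer held purified human platelet TSP-1 (0.001–100 μg/ml; purified in 0.1 or 2 mM CaCl2 buffers, quantified by A280) or HMEC-1 conditioned medium. Incubation was 1 or 24 h at 37°C. Aliquots were diluted 10-fold and assayed for collagen binding and vWF antigen, giving a ratio. Triplicates, mean and SD.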

vWF [2] = assay: Formation of new thiols in vWF; type: biochemical, human
vWF [3] = conditions: cited from earlier work
vWF [4] = assay: Binding of TSP-1 to vWF; parameters: species or system human
Method in brief: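 vWF (5 μg/ml in 0.1 M NaHCO3, pH 8.3) adsorbed to wells overnight at 4°C, then blocked with 2% BSA in HBS (90 min, 37°C). Control wells were BSA-blocked only, with 10 μg/ml TSP-1. TSP-1 (0–10 μg/ml) in Hepes/NaCl/1 mM CaCl2/1 mM MgCl2, pH 7.4, with 0, 5 or 20 mM NEM, 30 min RT with shaking. Wells washed with 1 M NaCl buffer. Detection: anti-TSP-1 mAb HB8432 (10 μg/ml), then peroxidase anti-mouse (1:1,000). Triplicates, mean and SD.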

activated platelets = conditions: cited from earlier work
[5] = cited from earlier work
collagen = conditions: cited from earlier work
vWF [6] = type: biochemical, human
plasma vWF = assay: Reduction in average multimer size of plasma vWF in mice; type: in vivo; conditions: Balb c mice, 1 mg/kg i.p., 24 h, P < 0.05
Method in brief: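 Balb c mice aged 7–9 wk, n = 4 per group with 2 male and 2 female each, were given buffer vehicle or purified human platelet TSP-1 at 1 mg/kg as a 0.1 ml i.p. injection. After 24 h, EDTA plasma was collected by cardiac puncture. Plasma was assayed in triplicate for vWF collagen binding activity and vWF antigen, using anti-rat vWF polyclonal antibodies. Multimer size was expressed as the collagen binding/antigen ratio.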

[7] = Plasma concentration of human TSP-1 in mice after injection; type: in vivo; conditions: Balb c mice, 1 mg/kg i.p., 24 h after injection, TSP-1 ELISA
Method in brief: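 Balb c mice (7–9 wk; 2 male, 2 female per group) received purified human platelet TSP-1 at 1 mg/kg as a 0.1 ml i.p. injection. EDTA blood was taken by cardiac puncture 24 h later. Human TSP-1 was measured by sandwich ELISA: HB8432 capture (5 μg/ml, pH 9.6, overnight at 4°C), BSA block, diluted plasma 30 min RT, biotin-HB8432 (5 μg/ml), then StreptABComplex/HRP (1:100). Standards were TSP-1-depleted plasma spiked with platelet TSP-1; the assay was linear over 1–100 ng/ml.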

platelet aggregation = conditions: high fluid shear; cited from earlier work

Compound: O=C(O)CN(CCN(CC(=O)O)CC(=O)O)CC(=O)O [EDTA, reference compound]
- effect of EDTA (chelation of Ca2+) on vWF reductase activity of TSP-1 (vWF [1]; not shown): ablated the vWF reductase activity of TSP-1
- effect of EDTA on TSP-1–facilitated formation of free thiols in vWF (vWF [2]; not shown): ablated TSP-1–facilitated formation of free thiols in vWF
- effect of EDTA on vWF reductase activity in endothelial cell–conditioned medium (vWF [3]): inhibited

Compound: CCN1C(=O)C=CC1=O [NEM, N-ethylmaleimide, reference compound]
- TSP-1/vWF complex formation vs NEM concentration (vWF [4]; NEM 0, 5, 20 mM, 30 min, room temperature): Complex formation increased with increasing NEM concentration

Compound: large vWF multimers: large multimers of von Willebrand factor
- affinity for activated platelets vs monomeric fragments (activated platelets): ~100 fold
- affinity for activated platelets vs small multimers (activated platelets): up to 10 fold
- ristocetin cofactor activity per unit antigen vs small multimers [5]: considerably higher

Compound: multimeric vWF: multimeric von Willebrand factor
- collagen binding affinity vs monomeric vWF fragments (collagen): ~100 fold

- dependence of TSP-1–mediated reduction in vWF multimer size (vWF [1]; TTP1 plasma, TSP-1 0.001 to 100 μg/ml, 1 or 24 h, 37°C): concentration and time dependent
- optimal TSP-1 concentration for reduction of vWF in 1 h (vWF [1]; purified TSP-1, ∼1 μg/ml plasma vWF, 1 h): ~0.1 µg/mL
- optimal TSP-1 concentration for reduction of vWF in 24 h (vWF [1]; purified TSP-1, ∼1 μg/ml plasma vWF, 24 h): ~0.01 µg/mL
- binding of TSP-1 to wells not coated with vWF (vWF [4]; 10 μg/ml TSP-1, BSA-blocked wells): no binding
Compound: thrombospondin-1 [TSP-1]
- average multimer size of plasma vWF (vWF [6]; TSP-1 added to TTP2 and TTP3 patient plasmas (not shown)): reduced the average multimer size of the plasma vWF
- very large vWF multimers (vWF [6]; TTP1 patient plasma, 1 h, 37°C, 1% agarose gel): the very large multimers were lost
- vWF reducing activity of three different preparations of platelet TSP-1 (vWF [1]; not shown): had the same vWF reducing activity
- dependence of MPB incorporation on TSP-1 concentration (vWF [2]; TSP-1 0.01 to 100 μg/ml, 60 min, 37°C): the incorporation increased with increasing TSP-1 concentration
- formation of new thiols in vWF (MPB incorporation) (vWF [2]; purified human vWF 2 μg/ml, 60 min, 37°C, TSP-1 0.01 to 100 μg/ml or HMEC-1–conditioned medium, MPB 100 μM): resulted in incorporation of MPB into vWF
- average multimer size of plasma vWF vs buffer vehicle (plasma vWF): significantly lower
- concentration of human TSP-1 in mouse plasma [7]: ~1000 ng/mL

Compound: unusually large vWF multimers: unusually large vWF multimers secreted by endothelial cells
- induction of platelet aggregation vs largest plasma forms (platelet aggregation): more effective
